Format in all cases: functional
Test [1] deals with Aspergillus flavus. As to the kind of experiment: Antifungal activity against Aspergillus flavus after 3 to 4 days by serial plate dilution method. In outline:
(§1)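 Sabouraud's agar made from peptone, D-glucose and agar, pH 5.7, and lawned with a fungal spore suspension in normal saline. Wells cut with an agar punch received 10–50 mg/ml test compound in DMSO; DMSO-only control plates. Triplicate plates kept at 37 °C for 3–4 days.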

Test [2] deals with Trichophyton mentagrophytes. As to the kind of experiment: Antifungal activity against Trichophyton mentagrophytes after 3 to 4 days by serial plate dilution method.
For test [3], the system named is Trichophyton mentagrophytes. Description: Antifungal activity against Trichophyton mentagrophytes at 10 to 50 ug/ml after 3 to 4 days by serial plate dilution method.
Another test has as its system Klebsiella sp. Description: Antibacterial activity against Klebsiella sp. after 24 hrs by disk diffusion method. The note with it: for MIC: Klebsiella sp., 24 h. In outline: (§2)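 Discs with each concentration, in triplicate, on nutrient agar seeded with fresh bacteria. Incubated 37 °C for 24 h, with solvent and growth controls. Zones of inhibition and MIC recorded.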
On the technique in general: In agar diffusion tests the substance spreads into inoculated agar from a disc or well.

Test [4] relates to Talaromyces marneffei. Description: Antifungal activity against Penicillium marneffei after 3 to 4 days by serial plate dilution method. Put shortly:
as §1

A further test concerns Escherichia coli. As to the kind of experiment: Antibacterial activity against Escherichia coli ATTC 25922 after 24 hrs by disk diffusion method. The note with it: for MIC: Escherichia coli, ATTC 25922, 24 h. Put shortly:
as §2

The next test deals with Staphylococcus aureus. Description: Antibacterial activity against Staphylococcus aureus ATCC 25923 after 24 hrs by disk diffusion method. As to conditions: for MIC: Staphylococcus aureus, ATCC 25923, 24 h. Put shortly: as §2
Test [5] concerns Aspergillus flavus. As to the kind of experiment: Antifungal activity against Aspergillus flavus at 10 to 50 ug/ml after 3 to 4 days by serial plate dilution method.
The test system of a further test is Pseudomonas aeruginosa. Description: Antibacterial activity against Pseudomonas aeruginosa ATTC 27853 after 24 hrs by disk diffusion method. The note with it: for MIC: Pseudomonas aeruginosa, ATTC 27853, 24 h. In outline: as §2
For test [6], the system named is Talaromyces marneffei. Description: Antifungal activity against Penicillium marneffei at 10 to 50 ug/ml after 3 to 4 days by serial plate dilution method.
In test [7] the test system is Aspergillus fumigatus. Description: Antifungal activity against Aspergillus fumigatus after 3 to 4 days by serial plate dilution method.
Test [8] has as its system Aspergillus fumigatus. As to the kind of experiment: Antifungal activity against Aspergillus fumigatus at 10 to 50 ug/ml after 3 to 4 days by serial plate dilution method.

This is an account of results in ChEMBL document CHEMBL1154152, “Synthesis of some novel bioactive 4-oxy/thio substituted-1H-pyrazol-5(4H)-ones via efficient cross-Claisen condensation” (2009).

Structures are written as SMILES. Values after ≈ are worked out from the molar mass of the structure shown. Some results are limits rather than exact numbers.

Broadly, the MIC is the smallest concentration in the dilution series that meets the test's criterion for growth inhibition. A higher MIC goes with a need for much substance. In the case of `COc1ccc(OC2C(=O)NN=C2C)cc1` (stereo not given), the MIC against Aspergillus flavus [1] is 50 µg/mL (≈ 227 µM); in test [2], 50 µg/mL (≈ 227 µM); against Klebsiella sp. it was 50 µg/mL (≈ 227 µM); in the test on Talaromyces marneffei [4], 50 µg/mL (≈ 227 µM); with Escherichia coli, 25 µg/mL (≈ 114 µM); with Staphylococcus aureus, 6.25 µg/mL (≈ 28.4 µM). The MIC in the test on Pseudomonas aeruginosa and against Aspergillus fumigatus [7] was 50 µg/mL (≈ 227 µM) in each case. The “inhibition zone (IZ)” value was less than 10 mm in test [3]; less than 10 mm in the test on Klebsiella sp.; 11 mm with Escherichia coli; 19 mm in the test with Staphylococcus aureus; less than 10 mm with Aspergillus flavus [5]; less than 10 mm in the test on Pseudomonas aeruginosa. Besides, the “inhibition zone (IZ)” value in the test on Talaromyces marneffei [6] and in the test on Aspergillus fumigatus [8] was less than 10 mm throughout.
In the case of `CC(C)CC1=NNC(=O)C1Sc1ccc(Cl)cc1` (stereo not given), the MIC with Aspergillus flavus [1] was 6.25 µg/mL (≈ 22.1 µM); in test [2] it was 6.25 µg/mL (≈ 22.1 µM); in the test on Klebsiella sp., 6.25 µg/mL (≈ 22.1 µM); against Talaromyces marneffei [4], 6.25 µg/mL (≈ 22.1 µM); in the test on Escherichia coli it was 25 µg/mL (≈ 88.4 µM); with Staphylococcus aureus it was 6.25 µg/mL (≈ 22.1 µM). Moreover, the MIC against Pseudomonas aeruginosa and with Aspergillus fumigatus [7] was 6.25 µg/mL (≈ 22.1 µM) throughout. Further, the “inhibition zone (IZ)” value in test [3] is 19 mm; in the test on Klebsiella sp., 16 mm; in the test with Escherichia coli, 11 mm; with Staphylococcus aureus it was 18 mm; in the test on Aspergillus flavus [5] it was 18 mm; in the test on Pseudomonas aeruginosa, 17 mm. The “inhibition zone (IZ)” value in the test on Talaromyces marneffei [6] was 20 mm; in the test on Aspergillus fumigatus [8], 17 mm.
As for `CC1=NNC(=O)C1Sc1ccccc1` (stereo not given), the MIC was 6.25 µg/mL (≈ 30.3 µM) in the test on Aspergillus flavus [1]; 6.25 µg/mL (≈ 30.3 µM) in test [2]; 6.25 µg/mL (≈ 30.3 µM) in the test on Klebsiella sp.; 6.25 µg/mL (≈ 30.3 µM) in the test on Talaromyces marneffei [4]; 25 µg/mL (≈ 121 µM) against Escherichia coli; 6.25 µg/mL (≈ 30.3 µM) against Staphylococcus aureus. Besides, the MIC against Pseudomonas aeruginosa and against Aspergillus fumigatus [7] was 6.25 µg/mL (≈ 30.3 µM) each time. Besides, the “inhibition zone (IZ)” value in test [3] stood at 18 mm; in the test on Klebsiella sp., 16 mm; in the test on Escherichia coli it was 13 mm; with Staphylococcus aureus, 18 mm; in the test with Aspergillus flavus [5] it was 16 mm; in the test with Pseudomonas aeruginosa it was 19 mm. For the same molecule, the “inhibition zone (IZ)” value is given as 21 mm in the test on Talaromyces marneffei [6] and 17 mm with Aspergillus fumigatus [8].
Consider `CC(C)(C)C1=NNC(=O)C1Oc1ccccc1` (stereo not given), for which the MIC (in the test with Aspergillus flavus [1]; in test [2]; against Klebsiella sp.; against Talaromyces marneffei [4]; against Escherichia coli; in the test on Staphylococcus aureus) was 6.25 µg/mL (≈ 26.9 µM) throughout. Moreover, the MIC against Pseudomonas aeruginosa and in the test with Aspergillus fumigatus [7] was 6.25 µg/mL (≈ 26.9 µM) each time. The “inhibition zone (IZ)” value in test [3] was found to be 19 mm; with Klebsiella sp., 18 mm; in the test with Escherichia coli, 18 mm; in the test on Staphylococcus aureus, 16 mm; with Aspergillus flavus [5], 16 mm; in the test with Pseudomonas aeruginosa it was 20 mm. For the same molecule, the “inhibition zone (IZ)” value is recorded as 21 mm with Talaromyces marneffei [6] and 18 mm in the test with Aspergillus fumigatus [8].
In the case of `O=C1NN=C(c2ccc(Cl)cc2)C1Oc1ccccc1` (stereo not given), the MIC came out at 50 µg/mL (≈ 174 µM) against Aspergillus flavus [1]; 50 µg/mL (≈ 174 µM) in test [2]; 50 µg/mL (≈ 174 µM) against Klebsiella sp.; 50 µg/mL (≈ 174 µM) against Talaromyces marneffei [4]; 25 µg/mL (≈ 87.2 µM) against Escherichia coli; 6.25 µg/mL (≈ 21.8 µM) in the test on Staphylococcus aureus. Moreover, the MIC in the test with Pseudomonas aeruginosa and against Aspergillus fumigatus [7] was 50 µg/mL (≈ 174 µM) each time. Besides, the “inhibition zone (IZ)” value in test [3] is on record as less than 10 mm; with Klebsiella sp., less than 10 mm; in the test with Escherichia coli it was 12 mm; in the test on Staphylococcus aureus, 21 mm; with Aspergillus flavus [5], less than 10 mm; in the test with Pseudomonas aeruginosa, less than 10 mm. The “inhibition zone (IZ)” value in the test with Talaromyces marneffei [6] and in the test on Aspergillus fumigatus [8] was less than 10 mm in each case.
